Assay results reported in PubChem BioAssay.
Activity calls are given as the source filed them.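 The calls were made as follows, unless noted: active = inhibition of the reporter signal at or above 50%; inactive = inhibition below 50%.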

Key:
[1] = inhibitors of TNFa-induced NFkB p65 translocation, primary screen, imaging, HUVEC, MLSMR starter and 10KST1 sets (AID 438;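 active = inhibition above 20% together with a positive visual image hit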;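 also: compound added about 3h40 before a 20 min TNFalpha stimulation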;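 as to inhibition: signal is the nuclear over cytoplasmic p65 intensity ratio per well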); details: HUVEC TNFa-induced p65 nuclear translocation; cell count: measured here: nuclei count (cytotoxicity indicator), at 2.08 µM; inhibition: at 2 µM, stronger effect = higher value, 0% TNFa-plus-vehicle, 100% no-TNFa wells
[2] = inhibitors of mutant huntingtin aggregation, primary screen, imaging, exon1htt(103Q)mCFP cells, high-content imaging (AID 483;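 active = visual image review flags a hit and inhibition of aggregation exceeds 20%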;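 also: compound exposure lasted 3 days before fixation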;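 as to nuclei count: percent of the per-plate median nuclei count of sample wells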); details: exon1htt(103Q)mCFP cell line, aggregate imaging, at 2 µM; inhibition of aggregation: stronger effect = higher value; nuclei count: measured here: cell count, toxicity
[3] = inhibitors of E-selectin induction by TNFa, primary screen, imaging, HUVEC, immunofluorescence, MLSMR starter and 10KST1 sets (AID 487;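 active = visually confirmed hit in the image check and inhibition above 20%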;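 as to inhibition: signal is fraction of cell area covered by stained E-selectin grains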;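 as to nuclei count: 100% = median nuclei count of all wells on the same plate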); details: HUVEC TNFalpha-induced E-selectin immunofluorescence imaging, at 2 µM; inhibition: stronger effect = higher value; nuclei count: measured here: cell number, toxicity
[4] = target: Voltage-gated potassium channel subunit beta-2 (Rattus norvegicus) (UniProt P62483); assay: KvBeta enzyme negative modulators, primary screen, biochemical, NADPH fluorescence (AID 622;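 active = fluorescence slope higher than the sample average by over 3 SD, cut at about -0.22 in these data, passing the limit was not always enough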;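 also: slope of raw intensity against log time taken from 70 to 1610 s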); details: recombinant KvBeta, 4-cyanobenzaldehyde reduction, at 10 µM, stronger effect = higher value
[5] = target: Voltage-gated potassium channel subunit beta-2 (Rattus norvegicus) (UniProt P62483); assay: KvBeta positive modulators, primary screen, biochemical, NADPH fluorescence (AID 623;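 active = NADPH fluorescence slope more negative than the mean of all samples by about 3 SD, 99.7% confidence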;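 also: fluorescence intensity change per second fitted from 20 to 320 s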); details: Recombinant KvBeta, NADPH fluorescence decrease slope, 10 min; at 10 µM; stronger effect = lower value
[6] = target: Muscarinic acetylcholine receptor M4 (Homo sapiens) (UniProt P08173); assay: compounds altering M4/GIRK thallium flux, either direction, primary screen, M4 allosteric agonist project, cell-based, HEK293 M4/GIRK, BTC-AM (AID 625;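 active = fluorescence slope after compound addition differing from the mean of all tested samples at 99.7% confidence, mostly higher but some lower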;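 also: thallium influx through GIRK channels coupled to M4 in HEK293 cells with BTC-AM dye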); details: at 10 µM, actives lie on both sides
Summary of the method: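 Material: M4/GIRK1/GIRK2 stable HEK293 cell line. Medium: pH 7.3 thallium assay buffer. Dosing: single compound concentration, 10 µM final. Schedule: 1 h dye loading, 2 min kinetic read. Measured by: kinetic fluorescence with BTC-AM dye. Read-out: post-addition slope, 15–24 s, of baseline-normalized fluorescence. Benchmarks: carbachol and DMSO controls.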

[7] = inhibitors of Sendai virus-induced IRF3 signaling, primary screen, TLR/RLR signaling modifier project, cell-based, Sendai virus stimulus, luciferase, 10K MLSCN set (AID 602276;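 active = inhibition at or above 50% at 10 µM; inactive = inhibition below 50%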;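 also: firefly luciferase from ISG56 promoter only with Renilla not read in this screen; 0% = Sendai virus plus DMSO and 100% = medium plus DMSO without virus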); details: HEK293 RL24 IRF3 luciferase reporter, at 10 µM, stronger effect = higher value
[8] = inhibitors of poly I:C-induced TLR3 signaling, primary screen, cell-based, poly I:C stimulus, luciferase, 10K MLSCN set (AID 602277); details: HEK293-TLR3 RL24 IRF3 luciferase reporter, at 10 µM, stronger effect = higher value

Sequence of Voltage-gated potassium channel subunit beta-2 (Rattus norvegicus) (P62483 whole entry, looked up): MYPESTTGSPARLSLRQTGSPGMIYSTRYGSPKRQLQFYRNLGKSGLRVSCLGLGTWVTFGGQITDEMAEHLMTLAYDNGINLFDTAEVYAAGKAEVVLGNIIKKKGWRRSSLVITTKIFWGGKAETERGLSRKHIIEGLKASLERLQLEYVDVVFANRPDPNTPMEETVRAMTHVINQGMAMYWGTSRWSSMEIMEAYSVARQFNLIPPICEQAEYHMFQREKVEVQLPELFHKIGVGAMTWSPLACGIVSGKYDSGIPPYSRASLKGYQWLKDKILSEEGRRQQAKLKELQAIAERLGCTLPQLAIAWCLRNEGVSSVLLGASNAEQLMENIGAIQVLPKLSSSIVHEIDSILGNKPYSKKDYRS
Sequence of Muscarinic acetylcholine receptor M4 (Homo sapiens) (P08173 whole entry, looked up): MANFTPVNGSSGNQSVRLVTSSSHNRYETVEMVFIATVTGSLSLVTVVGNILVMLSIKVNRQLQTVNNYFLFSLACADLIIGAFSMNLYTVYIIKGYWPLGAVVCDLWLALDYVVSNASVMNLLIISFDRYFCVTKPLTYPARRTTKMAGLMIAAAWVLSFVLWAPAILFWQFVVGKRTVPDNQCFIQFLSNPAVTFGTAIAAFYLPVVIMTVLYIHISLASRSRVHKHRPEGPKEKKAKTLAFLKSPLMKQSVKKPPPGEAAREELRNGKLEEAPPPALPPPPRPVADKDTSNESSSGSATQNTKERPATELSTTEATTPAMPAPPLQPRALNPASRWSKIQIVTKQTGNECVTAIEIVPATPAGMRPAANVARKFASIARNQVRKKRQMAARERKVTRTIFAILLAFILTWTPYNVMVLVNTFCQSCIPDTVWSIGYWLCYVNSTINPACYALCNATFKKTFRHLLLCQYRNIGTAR

| SMILES | cell count [1] | inhibition [1] | inhibition of aggregation [2] | nuclei count [2] | inhibition [3] | nuclei count [3] | fluorescence slope [4] | NADPH fluorescence slope [5] | fluorescence slope [6] | inhibition [7] | inhibition [8] |
| --- | --- | --- | --- | --- | --- | --- | --- | --- | --- | --- | --- |
| c1ccc2c(c1)ccc1nnc(-c3ccc4c(c3)OCO4)n12 | 338 | -1.7% (inactive) | 18.1% (inactive) | 87.8% | -25.6% (inactive) | 108% | -0.58 (inactive) | 1.5e-05 (inactive) | 0.00599 (inactive) | -1.33% (inactive) | 25.4% (inactive) |
| COc1cccc(/C(O)=C2/C(=O)C(=O)N(CCN3CCOCC3)C2c2cccnc2)c1 (centres undefined) | 270 | 15% (inactive) | 5.3% (inactive) | 107% | -37.6% (inactive) | 117% | -0.576 (inactive) | -1.6e-05 (inactive) | 0.00687 (inactive) | -4.6% (inactive) | 9.66% (inactive) |
| COCCn1c(SCC(=O)Nc2nnc(C)s2)nnc1-c1c[nH]c2ccccc12 | 518 | 7.1% (inactive) | -15.6% (inactive) | 114% | -37.4% (inactive) | 113% | -0.505 (inactive) | -0.00026 (inactive) | 0.00466 (inactive) | 5.93% (inactive) | 14.2% (inactive) |
| N#CC(C(=O)Nc1ccccc1)=C1CCCCC1 | 356 | -8.4% (inactive) | -8% (inactive) | 108% | -98.6% (inactive) | 131% | -0.516 (inactive) | -4.4e-05 (inactive) | 0.0049 (inactive) | -3.44% (inactive) | -28.2% (inactive) |
| CCCn1c(N2CCN(CC(=O)NCc3cccs3)CC2)nc2ccccc21 | 451 | -6.7% (inactive) | 5.2% (inactive) | 110% | -81.5% (inactive) | 228% | -0.437 (inactive) | -3.1e-05 (inactive) | 0.00415 (inactive) | 21.5% (inactive) | 28.5% (inactive) |
| O=C(OCCCN1C(=O)c2ccccc2C1=O)c1ccco1 | 643 | -2.2% (inactive) | 17.8% (inactive) | 96.8% | 33.4% (inactive) | 98.5% | -0.482 (inactive) | 4.2e-05 (inactive) | 0.00571 (inactive) | -6.62% (inactive) | -11.6% (inactive) |
| O=c1c2ccccc2sn1-c1ccc(S(=O)(=O)N2CCCCC2)cc1 | 539 | -20.9% (inactive) | -8.4% (inactive) | 115% | 53.4% (inactive) | 83.7% | -0.271 (inactive) | -1.7e-05 (inactive) | 0.00829 (inactive) | 3.69% (inactive) | 7.09% (inactive) |
| Cc1ccccc1Cn1nc(C)c(NC(=O)c2noc3c2CCCC3)c1C | 191 | -1.3% (inactive) | 7.3% (inactive) | 101% | -13.5% (inactive) | 120% | -0.571 (inactive) | -2.7e-05 (inactive) | 0.00499 (inactive) | -24.6% (inactive) | -32% (inactive) |
| Oc1cnc2ccccc2c1CN1CCOCC1 | 354 | 0.4% (inactive) | -24.9% (inactive) | 111% | -45.2% (inactive) | 80.9% | -0.542 (inactive) | -1.4e-05 (inactive) | 0.0061 (inactive) | 18% (inactive) | 10.3% (inactive) |
| OCCN1CCN(CC(O)COc2ccc3ccccc3c2)CC1 (centres undefined) | 581 | -10.8% (inactive) | 0.6% (inactive) | 101% | -51.6% (inactive) | 106% | -0.414 (inactive) | -7.3e-05 (inactive) | 0.00595 (inactive) | 11.6% (inactive) | 15.2% (inactive) |
| O=C(c1ccco1)N1CCN(c2c(-c3ccccc3)c3cc(Cl)ccc3[nH]c2=O)CC1 | 603 | 2.1% (inactive) | -2.2% (inactive) | 119% | -72.2% (inactive) | 118% | -0.456 (inactive) | 2.5e-05 (inactive) | 0.00537 (inactive) | 24.2% (inactive) | 25.7% (inactive) |
| COc1ccc(-c2cc(C(F)F)n3ncc(C(=O)NCC4CCCO4)c3n2)cc1 (centres undefined) | 244 | 4.7% (inactive) | -15.8% (inactive) | 78.7% | -51% (inactive) | 108% | -0.000811 (active) | -2.9e-05 (inactive) | 0.00542 (inactive) | 20.7% (inactive) | 11.4% (inactive) |
| O=C(c1cnsn1)N1CCN(c2ccccn2)CC1 | 277 | 9.3% (inactive) | 4% (inactive) | 82.9% | 1.4% (inactive) | 95.4% | -0.45 (inactive) | -2.9e-05 (inactive) | 0.00527 (inactive) | 4.49% (inactive) | -0.785% (inactive) |
| Cc1cc(NC(=O)NC(=O)c2cccc(OC(F)(F)C(F)F)c2)n[nH]1 | 520 | -14% (inactive) | -5.5% (inactive) | 76.8% | -45% (inactive) | 102% | -0.539 (inactive) | 0.000153 (inactive) | 0.00729 (inactive) | -14.7% (inactive) | -48.5% (inactive) |
